Active and inactive are the calls of the source. The calls are words filed in the database; no cut-off is given here. Where a SMILES comes first, the peptide text is derived from it. Bridges are numbered along the chain shown (N, C = ends). [ ]: non-standard residue; d: D form. 2Nal = N[C@@H](Cc1ccc2ccccc2c1)C(=O)O; Cit = NC(=O)NCCC[C@H](N)C(=O)O
Assays:
[1] = target: T1, C-X-C chemokine receptor type 4 (Homo sapiens, UniProt P61073); experiment: Antagonist activity at CXCR4 in human MDA-MB-231 cells assessed as inhibition of CXCL12-mediated cell invasion at 10 nM by […] cell invasion assay; type: functional, cell-based
T1 sequence (P61073 whole entry): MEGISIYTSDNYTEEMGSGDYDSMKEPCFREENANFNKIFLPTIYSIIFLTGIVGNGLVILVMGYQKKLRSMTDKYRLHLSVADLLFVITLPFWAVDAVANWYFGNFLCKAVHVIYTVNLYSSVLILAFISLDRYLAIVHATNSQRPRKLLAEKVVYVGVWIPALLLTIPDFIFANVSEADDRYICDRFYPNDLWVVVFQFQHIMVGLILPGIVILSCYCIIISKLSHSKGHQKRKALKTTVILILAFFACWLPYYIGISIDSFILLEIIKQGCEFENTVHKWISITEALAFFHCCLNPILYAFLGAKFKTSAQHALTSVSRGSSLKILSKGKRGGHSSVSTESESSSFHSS

Mus musculus [2] = experiment: Antiinflammatory activity in C57BL/6L mouse assessed as inhibition of carrageenan-induced paw edema at 10 mg/kg, ip administered 30 mins before carrageenan challenge measured after 76 hrs; type: functional; details: for inhibition in vivo at 10 mg/kg: route intraperitoneal
[3] = target: T1, C-X-C chemokine receptor type 4; experiment: Displacement of biotinylated-TN14003 from CXCL12 binding site of CXCR4 in human MDA-MB-231 cells assessed as concentration required to inhibit >50% using rhodamine staining; type: cell-based
Procedure, shortened: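 MDA-MB-231 cells preincubated with compound at 1, 10, 100, 1000 nM, fixed in 4% formaldehyde, incubated with 50 nM biotinylated peptide antagonist then streptavidin-rhodamine; EC is lowest concentration blocking >50% of binding.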

[4] = target: T1, C-X-C chemokine receptor type 4; experiment: Antagonist activity at CXCR4 in human MDA-MB-231 cells assessed as inhibition of CXCL12-mediated cell invasion at 100 nM by […] cell invasion assay; type: functional, cell-based
MDA-MB-231 [5] = experiment: Antiangiogenic activity against human MDA-MB-231 cells xenografted in nude mouse assessed as hemoglobin level at 10 mg/kg, sc measured after 10 days by […] plug assay; type: functional; details: route subcutaneous; for inhibition in vivo at 10 mg/kg: Mus musculus, MDA-MB-231, sc, 240 h
Procedure, shortened: (§1)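 Nude mice, two s.c. flank plugs each (6 mice/group): 2×10^5 MDA-MB-231 cells in 0.5 mL growth factor-reduced Matrigel with compound mixed at 1 µM. From next day, daily s.c. dosing between plugs (10 mg/kg; peptide 300 µg/kg). Day 10 plugs excised, homogenized in water; supernatant with Drabkin's solution, 52 °C 10 min then RT 20 min, A540.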

[6] = Antimetastatic activity against HGF/TGF-beta/CXCR4/MMP2 expressing human OMM 2.3 cells xenografted in nude mouse eye assessed as decrease in number of hepatic micrometastases at 300 ug/kg, ip administered 3 days after tumor implantation QD for 28 days by hematoxylin and eosin staining; type: functional; parameters: scale not given: the % may be the effect or the level left
Procedure, shortened: (§2)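 Female nude mice, 10/group; 1×10^6 OMM2.3 cells into posterior chamber of right eye day 0. Daily i.p. dosing (10 mg/kg or 300 µg/kg in 0.1 mL 45% cyclodextrin) from day 3; vehicle controls; tumor eyes enucleated day 7. Day 28 livers formalin-fixed, H&E; micrometastases (<100 µm) counted in six central sections, averaged per section.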

MDA-MB-231 [7] = experiment: Antiangiogenic activity against human MDA-MB-231 cells xenografted in nude mouse assessed as hemoglobin level at 300 ug/kg, sc measured after 10 days by […] plug assay; type: functional, organism-based; procedure, shortened: as §1
Mus musculus [8] = experiment: Protection against bleomycin-induced lung injury in mouse assessed as decrease in lung fibrosis at 300 ug/kg, ip administered 1 day before bleomycin treatment and daily for 20 days by hematoxylin and eosin staining; type: functional; parameters: scale not given: the % may be the effect or the level left
Procedure, shortened: (§3)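 Mice, 10/group, anesthetized with isoflurane; 4 U/kg bleomycin in 100 µL PBS instilled intratracheally. Dosing i.p. (10 mg/kg, 300 µg/kg, or saline) from 1 day before bleomycin, daily for 20 days. Lungs harvested day 20, H&E-stained sections examined microscopically.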

Mus musculus [9] = experiment: Protection against bleomycin-induced lung injury in mouse assessed as decrease in alveolar structural distortion at 300 ug/kg, ip administered 1 day before bleomycin treatment and daily for 20 days by hematoxylin and eosin staining; type: functional, organism-based; procedure, shortened: as §3
Mus musculus [10] = experiment: Protection against bleomycin-induced lung injury in mouse assessed as decrease in interstitial structural distortion at 300 ug/kg, ip administered 1 day before bleomycin treatment and daily for 20 days by hematoxylin and eosin staining; type: functional, organism-based; procedure, shortened: as §3
Mus musculus [11] = experiment: Antiinflammatory activity in C57BL/6L mouse assessed as inhibition of carrageenan-induced paw edema at 300 ug/kg, ip administered 30 mins before carrageenan challenge measured after 76 hrs; type: functional, organism-based
[12] = target: C-C chemokine receptor type 5 (Homo sapiens) (UniProt P51681); experiment: Antagonist activity at human CCR5 expressed in human U87 cells expressing CD4 assessed as inhibition of CCL5-induced cAMP production pretreated for 15 mins before forskolin challenge by TR-FRET analysis; type: functional, cell-based; details: U-87MG ATCC
Sequence of C-C chemokine receptor type 5 (Homo sapiens) (P51681 whole entry, looked up): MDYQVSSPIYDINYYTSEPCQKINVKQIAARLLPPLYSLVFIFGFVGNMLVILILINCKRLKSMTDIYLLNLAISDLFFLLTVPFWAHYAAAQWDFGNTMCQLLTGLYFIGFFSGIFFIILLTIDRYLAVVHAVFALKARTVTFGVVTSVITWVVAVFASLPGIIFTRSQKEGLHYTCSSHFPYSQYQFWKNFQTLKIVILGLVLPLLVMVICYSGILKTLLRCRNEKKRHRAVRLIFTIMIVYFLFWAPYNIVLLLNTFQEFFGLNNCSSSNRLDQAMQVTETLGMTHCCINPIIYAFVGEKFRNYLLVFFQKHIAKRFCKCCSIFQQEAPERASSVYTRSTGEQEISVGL
Procedure, shortened: (§4)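 U87CD4CCR3 or U87CD4CCR5 cells pretreated with compound 15 min at room temperature, then stimulated with 150 ng/mL CCL5 in presence of 5 µM forskolin; cAMP measured by TR-FRET LANCE kit.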

[13] = target: T2, C-C chemokine receptor type 3 (Homo sapiens) (UniProt P51677); experiment: Antagonist activity at human CCR3 expressed in human U87 cells expressing CD4 assessed as inhibition of CCL5-induced cAMP production pretreated for 15 mins before forskolin challenge by TR-FRET analysis; type: functional, cell-based; details: U-87MG ATCC; procedure, shortened: as §4
T2 sequence (whole entry): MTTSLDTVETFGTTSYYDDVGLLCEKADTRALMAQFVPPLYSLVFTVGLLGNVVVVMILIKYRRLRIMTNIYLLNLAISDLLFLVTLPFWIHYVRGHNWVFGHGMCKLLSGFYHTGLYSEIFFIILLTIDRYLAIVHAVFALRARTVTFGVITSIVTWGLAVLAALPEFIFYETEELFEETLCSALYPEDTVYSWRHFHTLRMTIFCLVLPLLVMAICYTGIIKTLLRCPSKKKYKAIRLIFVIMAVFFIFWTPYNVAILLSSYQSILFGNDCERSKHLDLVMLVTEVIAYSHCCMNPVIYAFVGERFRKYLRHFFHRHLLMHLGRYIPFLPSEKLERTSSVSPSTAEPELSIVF

[14] = target: T1, C-X-C chemokine receptor type 4; experiment: Antagonist activity at human CXCR4 expressed in human U87 cells expressing CD4 assessed as inhibition of CXCL12-induced cAMP production pretreated for 15 mins before forskolin challenge by TR-FRET analysis; type: functional, cell-based, U-87MG ATCC
[15] = Half life in iv dosed mouse; type: ADME, organism-based; details: in vivo
Mus musculus [16] = experiment: Protection against bleomycin-induced lung injury in mouse assessed as decrease in alveolar structural distortion at 10 mg/kg, ip administered 1 day before bleomycin treatment and daily for 20 days by hematoxylin and eosin staining; type: functional, organism-based; parameters: dose 10 mg/kg; procedure, shortened: as §3
Mus musculus [17] = experiment: Protection against bleomycin-induced lung injury in mouse assessed as decrease in interstitial structural distortion at 10 mg/kg, ip administered 1 day before bleomycin treatment and daily for 20 days by hematoxylin and eosin staining; type: functional, organism-based; parameters: dose 10 mg/kg; procedure, shortened: as §3
[18] = Antimetastatic activity against HGF/TGF-beta/CXCR4/MMP2 expressing human OMM 2.3 cells xenografted in nude mouse eye assessed as decrease in number of hepatic micrometastases at 10 mg/kg, ip administered 3 days after tumor implantation QD for 28 days by hematoxylin and eosin staining; type: functional; parameters: scale not given: the % may be the effect or the level left; details: route intraperitoneal; procedure, shortened: as §2
Mus musculus [19] = experiment: Protection against bleomycin-induced lung injury in mouse assessed as decrease in lung fibrosis at 10 mg/kg, ip administered 1 day before bleomycin treatment and daily for 20 days by hematoxylin and eosin staining; type: functional; parameters: scale not given: the % may be the effect or the level left; details: route intraperitoneal; procedure, shortened: as §3

SMILES: Clc1ccc(NCc2ccc(CNc3ncccn3)cc2)nc1
- inhibition [1]: 82%
- inhibition in vivo at 10 mg/kg (Mus musculus [2]): 20%
- EC [3]: 10 nM
- inhibition [4]: 100%

SMILES: c1ccc(NCc2ccc(CNc3ncccn3)cc2)nc1
- inhibition [1]: 58%
- EC [3]: 100 nM
- inhibition [4]: 64%

SMILES: Clc1cccc(NCc2ccc(CNc3ncccn3)cc2)n1
- inhibition [1]: 100%
- inhibition in vivo at 10 mg/kg (Mus musculus [2]): > 50%
- EC [3]: 1 nM
- inhibition in vivo at 10 mg/kg (MDA-MB-231 [5]): > 30%
- inhibition [4]: 100%

SMILES: Fc1ccccc1NCc1ccc(CNc2ncccn2)cc1
- inhibition [1]: 41%
- inhibition [4]: 62%

SMILES: N=C(N)NCCC[C@H](NC(=O)[C@@H]1CSSC[C@H](NC(=O)[C@H](Cc2ccc3ccccc3c2)NC(=O)[C@H](CCCNC(=N)N)NC(=O)[C@@H](N)CCCNC(=N)N)C(=O)N[C@@H](Cc2ccc(O)cc2)C(=O)N[C@@H](CCCNC(N)=O)C(=O)N[C@@H](CCCCN)C(=O)N[C@H](CCCCN)C(=O)N2CCC[C@H]2C(=O)N[C@@H](Cc2ccc(O)cc2)C(=O)N[C@@H](CCCNC(=N)N)C(=O)N[C@@H](CCCNC(N)=O)C(=O)N1)C(N)=O (H-RR[2Nal]CY[Cit]K[dK]PYR[Cit]CR-NH2; disulfide 4-13)
- Activity [6]: 50%
- inhibition (MDA-MB-231 [7]): Active
- Activity (Mus musculus [8]): 85%
- Activity (Mus musculus [9]): Active
- Activity (Mus musculus [10]): Active
- inhibition (Mus musculus [11]): Active

SMILES: c1ccc(NCc2ccc(CNc3ncccn3)cc2)cc1
- inhibition in vivo at 10 mg/kg (Mus musculus [2]): 20%

SMILES: c1cnc(NCc2ccc(CNc3ccccc3N3CCCC3)cc2)nc1
- inhibition [1]: 61%
- EC [3]: 100 nM
- inhibition [4]: 73%

SMILES: CCOCCN1CCN(C(=O)c2cnc(NCc3ccc(CNc4ncc(F)cn4)cc3)nc2C(F)(F)F)CC1
- inhibition [1]: 34%
- inhibition in vivo at 10 mg/kg (Mus musculus [2]): 20%
- inhibition [12]: inactive
- EC [3]: 1 nM
- inhibition in vivo at 10 mg/kg (MDA-MB-231 [5]): > 30%
- inhibition [4]: 95%
- inhibition [13]: inactive
- IC50 [14]: 5.4 nM

SMILES: Fc1cccc(NCc2ccc(CNc3cccc(F)n3)cc2)n1
- inhibition [1]: 55%
- EC [3]: 100 nM
- inhibition [4]: 85%

SMILES: Fc1cnc(Cl)nc1NCc1ccc(CNc2ccnc(NCCN3CCOCC3)n2)cc1
- inhibition [1]: 84%
- inhibition in vivo at 10 mg/kg (Mus musculus [2]): > 50%
- inhibition [12]: inactive
- half-life [15]: 15 min
- Activity (Mus musculus [16]): Active
- EC [3]: 1 nM
- Activity (Mus musculus [17]): Active
- Activity (MDA-MB-231 [5]): 70%
- inhibition [4]: 100%
- inhibition [13]: inactive
- IC50 [14]: 0.8 nM
- Activity [18]: 50%
- Activity (Mus musculus [19]): 55%

SMILES: c1cnc(NCc2ccc(CNc3ccc(N4CCCC4)cc3)cc2)nc1
- inhibition [1]: 57%
- EC [3]: 1 nM
- inhibition [4]: 82%

SMILES: Fc1cnc(NCc2ccc(CNc3ncc(F)cn3)cc2)nc1
- inhibition [1]: 75%
- EC [3]: 1 nM
- inhibition [4]: 75%

SMILES: Fc1cnc(NCc2ccc(CNc3nccc(C(F)(F)F)n3)cc2)nc1
- inhibition [1]: 73%
- inhibition in vivo at 10 mg/kg (Mus musculus [2]): 20%
- EC [3]: 1 nM
- inhibition in vivo at 10 mg/kg (MDA-MB-231 [5]): > 30%
- inhibition [4]: 93%

SMILES: Fc1nccc(NCc2ccc(CNc3ccnc(F)n3)cc2)n1
- inhibition [1]: 65%
- EC [3]: 1 nM
- inhibition [4]: 81%

SMILES: COc1ncc(F)c(NCc2ccc(CNc3nc(OC)ncc3F)cc2)n1
- inhibition [1]: 77%
- inhibition in vivo at 10 mg/kg (Mus musculus [2]): 20%
- EC [3]: 1 nM
- inhibition [4]: 100%

SMILES: Fc1ccc(NCc2ccc(CNc3ccc(F)cn3)cc2)nc1
- inhibition [1]: 45%
- EC [3]: 100 nM
- inhibition [4]: 68%

SMILES: COc1nccc(NCc2ccc(CNc3ccnc(OC)n3)cc2)n1
- inhibition [1]: 24%
- EC [3]: 10 nM
- inhibition in vivo at 10 mg/kg (MDA-MB-231 [5]): > 30%
- inhibition [4]: 65%

SMILES: Fc1ccccc1NCc1ccc(CNc2ccccc2F)cc1
- inhibition [1]: 32%
- EC [3]: 100 nM
- inhibition [4]: 58%

SMILES: c1ccc(NCc2ccc(CNc3ccccn3)cc2)nc1
- inhibition (Mus musculus [2]): Active
- inhibition [12]: inactive
- inhibition [13]: inactive
- IC50 [14]: 1.8 nM

SMILES: Fc1cccc(NCc2ccc(CNc3ncccn3)cc2)n1
- inhibition [1]: 53%
- inhibition in vivo at 10 mg/kg (Mus musculus [2]): > 50%
- inhibition in vivo at 10 mg/kg (MDA-MB-231 [5]): > 30%
- inhibition [4]: 80%

SMILES: c1cnc(NCc2ccc(CNc3cccc(N4CCCC4)c3)cc2)nc1
- inhibition [1]: 41%
- EC [3]: 10 nM
- inhibition [4]: 78%

SMILES: c1ccc(NCc2ccc(CNc3ccccc3)cc2)cc1
- inhibition [1]: 54%
- inhibition [4]: 64%

SMILES: Clc1nc(Cl)nc(NCc2ccc(CNc3nc(Cl)nc(Cl)n3)cc2)n1
- inhibition [1]: 61%
- EC [3]: 10 nM
- inhibition [4]: 82%
